The values below come from ChEMBL document CHEMBL4813921, “Optimization of WZ4003 as NUAK inhibitors against human colorectal cancer” (Eur J Med Chem, 2021).

Each structure is given as a SMILES string. Calls of active or inactive are those of the source. The rule behind the calls is not given here.

Data set [1] deals with SW480. The experiment in a line: Antitumour activity against human SW480 cells xenografted in Balb/c-nu/nu mouse assessed as reduction in Ki67 expression in tumor at 20 mg/kg, ip administered every 2 days for 18 days by immunohistochemical assay. To be noted: time 18.0 day. Type of data set: functional, organism-based. Summed up:
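SW480 xenografts in nude mice (n = 6 per group) treated ip every two days for 18 days. Excised tumours sectioned for HE and Ki67 staining, examined at ×400.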

Data set [2] concerns U2OS. The experiment in a line: Induction of ROS generation in human U2OS cells at 10 uM measured after 48 hrs by DCFH-DA staining based flow cytometry method. Type of data set: functional, cell-based. Summed up:
(§1)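 Cells treated at 10 μM for 48 h, ROS measured by flow cytometry. Fluorescence intensity expressed relative to vehicle-treated controls; mean ± SEM from 3 independent experiments.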

The test system of data set [3] is HCT-116. The experiment in a line: Inhibition of colony formation in human HCT-116 cells measured after 14 days by crystal violet staining based microcopic analysis. It counts as functional, cell-based. The following applies: dose 0.5-2 µM, time 14.0 day. The procedure, abridged:
(§2)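 Clonogenic assay with 14-day exposure to a range of compound concentrations; colonies stained with crystal violet and imaged by microscopy; compared with untreated cells.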

Data set [4] is described as follows: Toxicity against BALB/c-nu/nu mouse xenografted with human SW480 cells assessed as morphological changes in lung at 10 to 20 mg/kg, ip administered every 2 days for 18 days by H and E staining based analysis. Type of data set: organism-based. To be noted: in vivo, 432 h, dose 10-20 mg/kg, time 18 day. The procedure, abridged: (§3)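 After 18 days of ip dosing every two days in SW480-xenografted nude mice, heart, liver, spleen, lung and kidney harvested, sectioned, HE-stained, examined at ×400.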

Data set [5] can be described thus: Toxicity against BALB/c-nu/nu mouse xenografted with human SW480 cells assessed as morphological changes in kidney at 10 to 20 mg/kg, ip administered every 2 days for 18 days by H and E staining based analysis. It counts as organism-based. The following applies: in vivo, 432 h, dose 10-20 mg/kg, time 18 day. The procedure, abridged:
as §3

Data set [6] relates to HCT-116. The experiment in a line: Induction of ROS generation in human HCT-116 cells at 10 uM measured after 48 hrs by DCFH-DA staining based flow cytometry method. Type of data set: functional, cell-based. The procedure, abridged: as §1
The test system of data set [7] is U2OS. The experiment in a line: Antiproliferative activity against human U2OS cells assessed as reduction in cell viability at 10 uM measured after 1 to 5 days by MTT assay. Type of data set: functional. The following applies: time 1-5 day. Summed up:
(§4)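 MTT viability read daily over 1–5 days of exposure to 10 μM compound; mean ± SD, n = 3.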

In data set [8] the test system is U2OS. The experiment in a line: Inhibition of colony formation in human U2OS cells measured after 14 days by crystal violet staining based microcopic analysis. Type of data set: functional, cell-based. To be noted: dose 0.5-2 µM, time 14.0 day. Summed up:
as §2

Data set [9] in a line: Toxicity against BALB/c-nu/nu mouse xenografted with human SW480 cells assessed as morphological changes in heart at 10 to 20 mg/kg, ip administered every 2 days for 18 days by H and E staining based analysis. It counts as organism-based. To be noted: in vivo, 432 h, dose 10-20 mg/kg, time 18 day. The procedure, abridged: as §3
Data set [10] has as its system HCT-116. The experiment in a line: Induction of apoptosis in human HCT-116 cells assessed as early apoptotic cells at 10 uM measured after 48 hrs by Annexin V-FITC/PI staining based flow cytometry method (reference value: 0.8%). Type of data set: functional.
Data set [11] addresses T1, NUAK family SNF1-like kinase 2 (Homo sapiens) (UniProt Q9H093).
T1 sequence (whole entry): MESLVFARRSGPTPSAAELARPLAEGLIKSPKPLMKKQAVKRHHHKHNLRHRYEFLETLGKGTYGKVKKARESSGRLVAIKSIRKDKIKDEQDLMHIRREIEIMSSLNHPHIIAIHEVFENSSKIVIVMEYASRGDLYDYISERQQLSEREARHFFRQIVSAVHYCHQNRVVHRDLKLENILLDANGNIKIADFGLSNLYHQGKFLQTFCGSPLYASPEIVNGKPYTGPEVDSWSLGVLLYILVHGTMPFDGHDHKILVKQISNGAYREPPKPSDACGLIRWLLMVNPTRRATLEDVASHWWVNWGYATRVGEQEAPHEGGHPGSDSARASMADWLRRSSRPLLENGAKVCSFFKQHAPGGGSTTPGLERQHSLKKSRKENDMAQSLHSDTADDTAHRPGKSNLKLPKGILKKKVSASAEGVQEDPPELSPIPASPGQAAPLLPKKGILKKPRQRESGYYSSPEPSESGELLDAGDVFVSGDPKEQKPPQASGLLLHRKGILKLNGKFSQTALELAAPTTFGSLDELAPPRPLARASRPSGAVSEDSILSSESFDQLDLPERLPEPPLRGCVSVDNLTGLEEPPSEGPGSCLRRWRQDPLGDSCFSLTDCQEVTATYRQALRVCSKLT
The experiment in a line: Inhibition of NUAK2 (unknown origin) at 10 uM using CHKtide as substrate in presence of ATP measured after 60 mins by ADP-Glo assay.

Data set [12] deals with SW480. The experiment in a line: Antitumour activity against human SW480 cells xenografted in Balb/c-nu/nu mouse assessed as reduction in tumor weight at 10 to 20 mg/kg, ip administered every 2 days for 18 days. The following applies: dose 10-20 mg/kg, time 18.0 day. It counts as functional, organism-based. Summed up: (§5)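 SW480 xenografts in nude mice, randomized at 100 mm3 tumour volume into four groups of six. Dosed ip at 10 or 20 mg/kg every two days for 18 days, with vehicle group. Tumour volume and body weight recorded every two days; tumours weighed at end; means ± SD (n = 6).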

Data set [13] has as its system HCT-116. The experiment in a line: Induction of cell cycle arrest in human HCT-116 cells assessed as reduction in accumulation at S phase at 10 uM measured after 48 hrs by PI/RNaseA staining based flow cytometry assay. Type of data set: functional.
Data set [14] deals with SW480. The experiment in a line: Antiproliferative activity against human SW480 cells assessed as reduction in cell viability at 10 uM measured after 1 to 5 days by MTT assay relative to control. Type of data set: functional, cell-based. The following applies: time 1-5 day. The procedure, abridged: as §4
Data set [15] concerns SW480. The experiment in a line: Induction of cell cycle arrest in human SW480 cells assessed as reduction in accumulation at G1 phase at 10 uM measured after 48 hrs by PI/RNaseaA staining based flow cytometry assay. Type of data set: functional.
In data set [16] the test system is SW480. The experiment in a line: Inhibition of colony formation in human SW480 cells measured after 14 days by crystal violet staining based microcopic analysis. Type of data set: functional, cell-based. To be noted: dose 0.5-2 µM, time 14.0 day. Summed up:
as §2

Data set [17] relates to SW480. The experiment in a line: Induction of apoptosis in human SW480 cells assessed as early apoptotic cells at 10 uM measured after 48 hrs by Annexin V-FITC/PI staining based flow cytometry method (reference value: 2.6%). Type of data set: functional.
For data set [18], the system named is HCT-116. The experiment in a line: Induction of apoptosis in human HCT-116 cells assessed as late apoptotic cells at 10 uM measured after 48 hrs by Annexin V-FITC/PI staining based flow cytometry method (reference value: 1.6%). Type of data set: functional.
Data set [19] deals with U2OS. The experiment in a line: Induction of apoptosis in human U2OS cells assessed as early apoptotic cells at 10 uM measured after 48 hrs by Annexin V-FITC/PI staining based flow cytometry method (reference value: 2.8%). It counts as functional.
In data set [20] the test system is HCT-116. The experiment in a line: Induction of apoptosis in human HCT-116 cells assessed as necrotic cells at 10 uM measured after 48 hrs by Annexin V-FITC/PI staining based flow cytometry method (reference value: 2.2%). It counts as functional.
The subject of data set [21] is SW480. The experiment in a line: Antitumour activity against human SW480 cells xenografted in Balb/c-nu/nu mouse assessed as inhibition of tumour volume at 10 to 20 mg/kg, ip administered every 2 days for 18 days. It counts as functional, organism-based. To be noted: dose 10-20 mg/kg, time 18.0 day. The procedure, abridged:
as §5

The subject of data set [22] is HCT-116. The experiment in a line: Antiproliferative activity against human HCT-116 cells at 2.5 to 10 uM measured after 48 hrs by EdU staining based assay. Type of data set: functional, cell-based. To be noted: dose 2.5-10 µM. Summed up:
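Cells exposed to a range of compound concentrations for 48 h, then EdU click-chemistry staining with DAPI counterstain. Confocal high-content imaging; DAPI-positive nuclei counted as total and EdU-positive as proliferating.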

Consider `CCC(=O)Nc1cccc(Oc2nc(Nc3ccc(N4CCN(C)CC4)cc3)ncc2Cl)c1`, for which the result with SW480 [1], with U2OS [2], in the data set on HCT-116 [6], in the data set with SW480 [12], in the data set on HCT-116 [13] and in the data set with SW480 [14] was Active. The result in the data set with SW480 [15], with SW480 [21] and in the data set with HCT-116 [22] was Active. Also, the inhibition entry was “Dose-Dependent Effect” with HCT-116 [3], “Dose-Dependent Effect” in the data set with U2OS [8], 82.5% in data set [11] and “Dose-Dependent Effect” in the data set with SW480 [16]. Moreover, the Activity entry in data set [4] was “Non-Toxic”; in data set [5], “Non-Toxic”; in data set [9] it was “Non-Toxic”; in the data set with HCT-116 [10], 3.9%; with SW480 [17], 16.2%; with HCT-116 [18], 10%. Further, the Activity with U2OS [19] was 12.9%; in the data set with HCT-116 [20], 4.1%. The inhibition at 10 µM in the data set with U2OS [7] stood at 67.2%.
